This is an account of results in ChEMBL document CHEMBL1132281, “Compounds that activate the mouse melanocortin-1 receptor identified by screening a small molecule library based upon the beta-turn” (J Med Chem, 1999).

One may read the EC50 as the midpoint of the concentration-response curve. The low end stands for a more potent agent, the high end for a less potent agent.

Sequence of Melanocyte-stimulating hormone receptor (Q01727 whole entry): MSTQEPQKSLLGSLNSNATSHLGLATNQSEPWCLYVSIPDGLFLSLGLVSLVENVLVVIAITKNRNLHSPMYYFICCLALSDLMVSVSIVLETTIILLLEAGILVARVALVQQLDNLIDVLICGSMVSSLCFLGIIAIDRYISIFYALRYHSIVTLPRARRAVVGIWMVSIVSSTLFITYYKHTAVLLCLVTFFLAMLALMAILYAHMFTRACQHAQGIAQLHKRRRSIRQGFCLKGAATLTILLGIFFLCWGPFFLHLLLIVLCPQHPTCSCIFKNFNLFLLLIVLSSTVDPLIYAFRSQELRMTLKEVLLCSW

For the assay, the target named is Melanocyte-stimulating hormone receptor (Mus musculus, UniProt Q01727). The experiment in a line: Agonistic activity against mouse Melanocortin 1 receptor (mMC1R). Type of assay: functional. Put shortly:
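HEK-293 cells (DMEM, 10% fetal calf serum) stably expressing the mouse receptor (pCDNA3, G418 selection) were transfected with a CRE/β-galactosidase reporter. At 48 h post-transfection, cells were stimulated for 6 h in DMEM with 0.1 mg/mL BSA and 0.1 mM IBMX, at 10^-4 to 10^-10 M in triplicate. Lysates were read with ONPG at 37° (OD405), and the data were normalized to protein (OD595) and to forskolin (10^-4 M).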
Take `CC(=O)N[C@@H](Cc1c[nH]cn1)C(=O)N[C@H](Cc1ccccc1)C(=O)N[C@@H](CCC(N)=O)C(=O)N[C@H](Cc1c[nH]c2ccccc12)C(N)=O`: a half-maximal effect (EC50) was put at 100 µM.

As to `NCCCC[C@H]1NC(=O)[C@H](Cc2c[nH]c3ccccc23)SCCN(CCc2ccccc2)C1=O`, the concentration for a half-maximal effect (EC50) turned out to be 63.4 µM.

On to `CC(=O)N[C@H](Cc1ccccc1)C(=O)N[C@@H](C)C(=O)N[C@H](Cc1c[nH]c2ccccc12)C(N)=O`, for which the 50% effective concentration (EC50) was > 100 µM.

`CC(=O)N[C@@H](Cc1cnc[nH]1)C(=O)N[C@H](Cc1ccccc1)C(=O)N[C@@H](C)C(=O)N[C@H](Cc1c[nH]c2ccccc12)C(N)=O`: the half-maximal effective concentration (EC50) is > 100 µM.

Turning to `CC(=O)N[C@H](Cc1ccccc1)C(=O)NCC(=O)N[C@H](Cc1c[nH]c2ccccc12)C(N)=O`, the EC50 came to 100 µM.

Turning to `CC(=O)N[C@H](Cc1ccccc1)C(=O)N[C@@H](CCCCN)C(=O)N[C@H](Cc1c[nH]c2ccccc12)C(N)=O`, the EC50 is > 100 µM.

As to `CC(=O)N[C@H](Cc1ccccc1)C(=O)N[C@@H](CCC(N)=O)C(=O)N[C@H](Cc1c[nH]c2ccccc12)C(N)=O`, the response was half-maximal at 100 µM (EC50).

`CC(=O)N[C@@H](Cc1c[nH]cn1)C(=O)N[C@H](Cc1ccccc1)C(=O)N[C@@H](CCCCN)C(=O)N[C@H](Cc1c[nH]c2ccccc12)C(N)=O`: the EC50 was > 100 µM.

Compound `O=C1[C@H]2CCCN2C(=O)C(Cc2ccc3ccccc3c2)SCCN1CCc1c[nH]c2ccccc12` (stereo not given in full) yielded a concentration giving a half-maximal response (EC50) of 42.5 µM.

As to `CC(=O)N[C@@H](Cc1c[nH]cn1)C(=O)N[C@H](Cc1ccccc1)C(=O)NCC(=O)N[C@H](Cc1c[nH]c2ccccc12)C(N)=O`, the EC50 is > 100 µM.
